The list is not random: actives were taken first. Their share in the collection is about 29%.
Ecoli tolC: blocks growth of E. coli BW25113 tolC mutant; OD615; actives 2.2% (n = 65,000); growth inhibition, % at 10 µM (by protocol);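 active = growth inhibition at or above a cutoff equal to the mean over every tested compound plus 3 SD, cut at about 60% in these data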;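 note: growth measured after 20 h incubation at 37 °C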
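test system = E. coli BW25113 ΔtolC::kan bacteria | medium = LB with kanamycin 50 µg/mL | signal = OD at 615 nm | schedule = 37 °C, 20 h exposure | evaluation = % inhibition of E. coli growth | compound dosing = one dose of 10 µM final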
Ecoli WT expand: blocks growth of wild type E. coli BW25113 | OD600 absorbance | growth inhibition, % at 100 µM | actives 0.15% (n = 98,000) | AID 710;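 active = growth inhibition above about 50% at one test dose, limit read from the data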;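 note: growth measured after 20 h incubation at 37 °C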
CYP2C9 inhib: inhibitors of human CYP2C9; CYP2C9 Supersomes, luciferin-H conversion, luminescence; actives 20% (n = 96,000); inhibition, % at 5 µM;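 active = blocking of liver enzyme CYP2C9 beyond about 50% at 5 µM, limit read from the data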
CYP2C19 activ: cytochrome P450 2C19 (human) activation. P33261. recombinant CYP2C19, luciferin-H EGE luminescence; hits give high values; 0 = fully inhibited enzyme, 1 = untreated enzyme. activation factor at 5 µM. 96,000 tested, under 10 active. AID 1025;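 active = activation factor of at least 2 at 5 µM in the primary screen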;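 note: 0 = wells with 2.5 mM tranylcypromine and 1 = vehicle-only wells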
Target sequence (P33261 whole entry, looked up): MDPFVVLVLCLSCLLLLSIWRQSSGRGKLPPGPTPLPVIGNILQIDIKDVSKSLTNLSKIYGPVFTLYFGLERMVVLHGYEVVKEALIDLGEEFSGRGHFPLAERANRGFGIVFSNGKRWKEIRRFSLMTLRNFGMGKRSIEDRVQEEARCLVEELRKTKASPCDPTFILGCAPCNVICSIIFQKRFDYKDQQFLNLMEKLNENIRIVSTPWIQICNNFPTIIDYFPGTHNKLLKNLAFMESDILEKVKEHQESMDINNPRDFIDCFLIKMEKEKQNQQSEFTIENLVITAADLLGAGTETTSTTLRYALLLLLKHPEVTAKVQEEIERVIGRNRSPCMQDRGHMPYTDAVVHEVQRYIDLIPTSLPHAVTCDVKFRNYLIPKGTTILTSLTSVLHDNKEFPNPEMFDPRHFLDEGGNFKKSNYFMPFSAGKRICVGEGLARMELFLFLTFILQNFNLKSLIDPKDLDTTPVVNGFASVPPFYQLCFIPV
CYP2C19 inh: human CYP2C19 inhibition. P33261. inhibition, % at 5 µM. actives 21% (n = 96,000). CYP2C19 Supersomes, luciferin-H EGE luminescence, 30 min;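 active = CYP2C19 inhibition above a set limit at 5 µM in the primary screen, cut at about 50% in these data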;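 note: plate controls were negative control wells for no effect and 2.5 mM tranylcypromine positive control for full effect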
CYP2C9 activ: increases human cytochrome P450 2C9 activity; P11712; recombinant CYP2C9, luciferin-H conversion, luminescence; hits give high values; factor 1 = untreated enzyme, 0 = blocked; activation factor at 5 µM; actives 1.4% (n = 96,000); AID 1024;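 active = activation factor of 2 or more for CYP2C9 at a 5 µM dose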;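 note: 0 = sulfaphenazole-blocked wells and 1 = vehicle-only wells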
* hit, by the source's call; x = no result shown.

SMILES | Ecoli tolC | Ecoli WT expand | CYP2C9 inhib | CYP2C19 activ | CYP2C19 inh | CYP2C9 activ
COC(=O)c1c(NC(=O)Cc2ccccc2)sc(C)c1C | x | 6 | 24 | 0.7 | 32 | 0.8
Cc1c(NC(=O)C(C)N2CC(C)OC(C)C2)c(=O)n(-c2ccccc2)n1C (stereo unspecified) | -14 | -2 | -8 | 1.1 | -8 | 1.1
CC(=O)c1ccc(NC(=O)N2CCN(c3cccc(Cl)c3)CC2)cc1 | 38 | -6 | 36 | 0.8 | 20 | 0.6
COc1cc(C(=O)NCc2cccc3ccccc23)ccc1OCc1ccccc1 | x | -19 | 69* | 0.8 | 22 | 0.3
COc1ccc(CNC(=O)CSc2nnc(C)s2)cc1 | -13 | x | -15 | 1 | 1 | 1.2
c1cncc(-c2nc(-c3cccs3)cs2)c1 | 6 | 5 | 27 | 0.3 | 70* | 0.7
Cc1cc(C)c(C#N)c(SCC(=O)OC2CCCCC2)n1 | 73* | -9 | 60* | 0.3 | 66* | 0.4
C=CCC(c1ccccc1F)N(CCN1CCOCC1)C(=O)Nc1cccc(Cl)c1 (stereo unspecified) | x | -10 | 87* | 0.7 | 31 | 0.1
COc1cc(C2C3=C(Nc4ncnn42)c2ccccc2CC3)cc(OC)c1OC (stereo unspecified) | 17 | -3 | 66* | 0.3 | 66* | 0.3
COCCn1c(SCC(=O)Nc2ncc(Cl)c(C)c2Cl)nc2ccccc21 | 27 | 5 | 47 | 0.1 | 93* | 0.5
COC(=O)c1cc2c(ccn2-c2ccc(F)cc2)n1CC(=O)N1CCN(C(=O)c2ccco2)CC1 | 12 | -3 | 17 | 0.9 | 9 | 0.8
CSc1nc(N)nc(SCC(=O)C(C)(C)C)c1C#N | x | 2 | 73* | 0.6 | 44 | 0.3
CCN=C1SC(C(=O)NCCc2ccccc2)CC(=O)N1CC (stereo unspecified) | -11 | 0 | -29 | 0.4 | 64* | 1.3
CC(Nc1cc(=O)n(C)c(=O)[nH]1)c1ccccc1 (stereo unspecified) | -3 | 0 | 41 | 0.9 | 6 | 0.6
CCC(C)(C(=O)NC1CCCCC1)N(C(=O)C1CCC(=O)N1)c1ccc(C)cc1 (stereo unspecified) | -2 | 3 | -20 | 1.1 | -15 | 1.2
CCC(C)c1ccc(O)c(NC(=O)c2cncc(Br)c2)c1 (stereo unspecified) | 26 | 5 | 50* | 0.6 | 39 | 0.5
c1cncc(CNc2c3c(nc4nnnn24)CCCC3)c1 | 6 | -12 | 19 | 0.3 | 68* | 0.8
Fc1cccc(Cl)c1CSc1nnc(CN2CCOCC2)n1-c1ccccc1 | x | 1 | 11 | 0.7 | 25 | 0.9
Cc1nc(N)c(C#N)c(-c2ccccc2)c1C | -2 | -5 | 22 | 0.8 | 17 | 0.8
OCCSc1nc(-c2cccnc2)nc2ccccc12 | 10 | -3 | 90* | 0.4 | 63* | 0.1
O=C(CCCN1C(=O)c2ccccc2C1=O)NCc1cccnc1 | -10 | 2 | -39 | 1 | -3 | 1.4
CCOC(=O)C1=C(C)N(C)C(=O)NC1c1ccccc1OC (stereo unspecified) | -7 | 8 | 14 | 0.7 | 28 | 0.9
COc1ccc(/C=N\NC(=O)/C(=C\Nc2nccc(C)n2)NC(=O)c2ccccc2)cc1 | x | -1 | 76* | 0.7 | 32 | 0.2
Cc1nc(SCc2cccc(F)c2)[nH]c(=O)c1C#N | 27 | -15 | 75* | 1 | -2 | 0.3
O=C(OCc1ccc(Cl)cc1Cl)c1ccncc1 | x | 0 | 44 | 0.3 | 69* | 0.6
SMILES | Ecoli tolC | Ecoli WT expand | CYP2C9 inhib | CYP2C19 activ | CYP2C19 inh | CYP2C9 activ
CCCSc1nn2c(=O)c3ccccc3nc2s1 | x | 2 | 49 | 0.2 | 79* | 0.5
COc1cnc(-c2ccccn2)nc1Oc1cccc(Cl)c1 | x | 14 | 8 | 0.9 | 11 | 0.9
CCc1ccccc1NC1=NCC(=O)N1C1CCCCC1 | 10 | 3 | 53* | 0.4 | 56* | 0.5
O=C(CSc1nc(-c2ccccc2Cl)ns1)NCc1ccco1 | 18 | 4 | 63* | 0.6 | 36 | 0.4
CCOCCCNC(=O)c1ccccc1SCC | -8 | x | x | x | x | x
O=C(O)c1ccccc1CSc1ncn[nH]1 | x | -4 | -20 | 1.1 | -8 | 1.2
Cc1cc(O)c(NC(=O)c2ccco2)cc1C | -6 | -3 | 0 | 1.1 | -7 | 1
CC(C)(C)c1nnc2sc(SC/C(O)=C(\C#N)c3nc4ccccc4[nH]3)nn2c1=O | 4 | -2 | 43 | 0.3 | 68* | 0.6
O=c1[nH]c(NCc2ccco2)nnc1Cc1ccccc1Cl | 3 | -1 | -153 | 1 | -1 | 2.5*
Cc1nc(N2CCC(C)CC2)c2oc3ccccc3c2n1 | x | -2 | 70* | 0.3 | 67* | 0.3
COc1cc(OC)c(OC)cc1/C=N/N(C)c1ccccc1 | x | -1 | 70* | 0.7 | 33 | 0.3
COC(=O)C(C(=O)OC)C(C)C(C(=O)OC)C(=O)OC | x | -2 | -14 | 1.1 | -9 | 1.1
CSc1ccc(C(=S)N2CCN(Cc3ccccc3)CC2)cc1 | x | -23 | 41 | 0.5 | 52* | 0.6
CCCc1cc(C(=O)NNC(=S)NC(C)c2ccccc2)cs1 (stereo unspecified) | x | 6 | 44 | 0.2 | 81* | 0.6
COc1ccc(S(=O)(=O)NCCSC(C)(C)C)c(Cl)c1Cl | x | 5 | -218 | 0.1 | 94* | 3.2*
Cc1ccc(C23OC(=O)C(C)(C)C2OC(=O)C3(C)C)cc1 (stereo unspecified) | x | -6 | 20 | 0.7 | 32 | 0.8
Cc1cc(C)nc(N2CCCC(C(=O)NCc3cccc(C(F)(F)F)c3)C2)n1 (stereo unspecified) | 0 | -1 | -108 | 0.8 | 22 | 2.1*
COC(=O)C(O)(CC(=O)Nc1ccc(C)c(F)c1)C(F)(F)F (stereo unspecified) | x | -1 | 22 | 0.9 | 11 | 0.8
COc1ccc(-n2c(SCc3nnc(-c4ccccc4)o3)nnc2-c2ccccc2)cc1 | 2 | -9 | 47 | 0.5 | 54* | 0.5
COc1ccc(CCN2CC(O)=C(c3nc4ccccc4c(=O)[nH]3)C2=N)cc1OC | 4 | -5 | 28 | 0.3 | 69* | 0.7
CCNC(=O)CC1C(=O)N(c2ccc(C)cc2)C(=O)N1Cc1ccccn1 (stereo unspecified) | -11 | 8 | 4 | 1 | 4 | 1
C=C(C)CNC(=S)N/N=C(\C)c1ccc(-n2ccnc2)cc1 | x | -8 | 100* | 0 | 100* | 0

Bioassay records: PubChem, several laboratories
